Source: ChEMBL document CHEMBL1140227, “Histone deacetylase inhibitors through click chemistry” (J Med Chem, 2008)

Columns and labels:
TK-10 = assay: Growth inhibition of human TK10 cells at 10 uM relative to control; type: functional; details: values are per cent of control
Procedure, shortened: (§1)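 Single-dose NCI human tumour cell line screen, run by the NIH. Percent inhibition of cell line growth was calculated by comparison with untreated samples.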

Histone deacetylase 1 = Histone deacetylase 1 (Homo sapiens, UniProt Q13547); assay: Inhibition of human HDAC1
T47D = assay: Growth inhibition of human T47D cells at 10 uM relative to control; type: functional; details: values are per cent of control; procedure, shortened: as §1
HT-29 = assay: Growth inhibition of human HT-29 cells at 10 uM relative to control; type: functional; details: values are per cent of control
Procedure, shortened: (§2)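 Single-dose preliminary screen in the NCI human cancer cell line panel, run by the NIH. Percent inhibition of cell line growth was calculated by comparison with untreated samples.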

A498 = assay: Growth inhibition of human A498 cells at 10 uM relative to control; type: functional; details: values are per cent of control; procedure, shortened: as §2
SK-MEL-5 = assay: Growth inhibition of human SK-MEL-5 cells at 10 uM relative to control; type: functional; details: values are per cent of control; procedure, shortened: as §2
UACC-257 = assay: Growth inhibition of human UACC257 cells at 10 uM relative to control; type: functional; details: values are per cent of control; procedure, shortened: as §1
M14 = assay: Growth inhibition of human M14 cells at 10 uM relative to control; type: functional; details: values are per cent of control; procedure, shortened: as §2
SNB-75 = assay: Growth inhibition of human SNB75 cells at 10 uM relative to control; type: functional; details: values are per cent of control; procedure, shortened: as §1
786-0 = assay: Growth inhibition of human 786-0 cells at 10 uM relative to control; type: functional; details: values are per cent of control; procedure, shortened: as §2
PC-3 = assay: Growth inhibition of human PC3 cells at 10 uM relative to control; type: functional; details: values are per cent of control; procedure, shortened: as §2
SK-MEL-2 = assay: Growth inhibition of human SK-MEL-2 cells at 10 uM relative to control; type: functional; details: values are per cent of control; procedure, shortened: as §2
SNB-19 = assay: Growth inhibition of human SNB19 cells at 10 uM relative to control; type: functional; details: values are per cent of control; procedure, shortened: as §2
SF-539 = assay: Growth inhibition of human SF539 cells at 10 uM relative to control; type: functional; details: values are per cent of control; procedure, shortened: as §2
NCI/ADR-RES = assay: Growth inhibition of human NCI/ADR-RES cells at 10 uM relative to control; type: functional; details: values are per cent of control; procedure, shortened: as §2
A549 = assay: Growth inhibition of human A549 cells at 10 uM relative to control; type: functional; details: values are per cent of control; procedure, shortened: as §2
OVCAR-4 = assay: Growth inhibition of human OVCAR4 cells at 10 uM relative to control; type: functional; details: values are per cent of control; procedure, shortened: as §2
SF-268 = assay: Growth inhibition of human SF268 cells at 10 uM relative to control; type: functional; details: values are per cent of control; procedure, shortened: as §2
HL-60(TB) = assay: Growth inhibition of human HL-60(TB) cells at 10 uM relative to control; type: functional; details: read-out: INH
Procedure, shortened: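 Single-dose cell line screen run by the NCI (NIH) in its human cancer cell line panel, which includes the leukemia line HL-60(TB). Percent growth inhibition was calculated by comparison with untreated samples.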

U-251 = assay: Growth inhibition of human U251 cells at 10 uM relative to control; type: functional; details: values are per cent of control; procedure, shortened: as §1
Malme-3M = assay: Growth inhibition of human MALME-3M cells at 10 uM relative to control; type: functional; details: values are per cent of control; procedure, shortened: as §2
SN12C = assay: Growth inhibition of human SN12C cells at 10 uM relative to control; type: functional; details: values are per cent of control; procedure, shortened: as §2
NCI-H23 = assay: Growth inhibition of human NCI-H23 cells at 10 uM relative to control; type: functional; details: values are per cent of control; procedure, shortened: as §2
MDA-MB-468 = assay: Growth inhibition of human MDA-MB-468 cells at 10 uM relative to control; type: functional; details: values are per cent of control; procedure, shortened: as §2
[1] = Growth inhibition of human RPMI8266 cells at 10 uM relative to control; type: functional; details: values are per cent of control; procedure, shortened: as §2
HOP-92 = assay: Growth inhibition of human HOP92 cells at 10 uM relative to control; type: functional; details: values are per cent of control; procedure, shortened: as §2
OVCAR-8 = assay: Growth inhibition of human OVCAR8 cells at 10 uM relative to control; type: functional; details: values are per cent of control; procedure, shortened: as §2
RXF 393 = assay: Growth inhibition of human […] cells; type: functional
OVCAR-5 = assay: Growth inhibition of human OVCAR5 cells at 10 uM relative to control; type: functional; details: values are per cent of control; procedure, shortened: as §2
UO-31 = assay: Growth inhibition of human UO31 cells at 10 uM relative to control; type: functional; details: values are per cent of control; procedure, shortened: as §1
cells = type: functional; details: Homo sapiens, Cancer cell lines
EKVX = assay: Growth inhibition of human EKVX cells at 10 uM relative to control; type: functional; details: values are per cent of control; procedure, shortened: as §2
IGROV-1 = assay: Growth inhibition of human IGROV1 cells at 10 uM relative to control; type: functional; details: values are per cent of control; procedure, shortened: as §2

Chain of Histone deacetylase 1 (Q13547 whole entry): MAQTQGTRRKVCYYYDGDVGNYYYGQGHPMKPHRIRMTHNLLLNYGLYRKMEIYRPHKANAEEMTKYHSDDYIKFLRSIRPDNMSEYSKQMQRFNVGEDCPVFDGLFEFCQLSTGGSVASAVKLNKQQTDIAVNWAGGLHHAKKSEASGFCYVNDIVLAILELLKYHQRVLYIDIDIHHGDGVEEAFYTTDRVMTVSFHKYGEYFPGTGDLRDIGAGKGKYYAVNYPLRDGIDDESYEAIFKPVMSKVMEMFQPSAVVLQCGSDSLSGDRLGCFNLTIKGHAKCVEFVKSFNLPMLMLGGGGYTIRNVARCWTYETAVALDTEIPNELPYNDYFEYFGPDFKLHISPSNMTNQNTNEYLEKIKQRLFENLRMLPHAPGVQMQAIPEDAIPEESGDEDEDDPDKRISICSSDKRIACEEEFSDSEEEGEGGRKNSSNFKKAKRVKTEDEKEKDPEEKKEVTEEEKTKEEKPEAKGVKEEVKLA

O=C(/C=C/c1cn(C/C=C/c2ccccc2)nn1)NO
growth, % of control at 10 µM (TK-10): -8.37%
IC50 (Histone deacetylase 1): 104 nM
growth, % of control at 10 µM (T47D): -11.9%
growth, % of control at 10 µM (HT-29): 12%
growth, % of control at 10 µM (A498): -74.4%
growth, % of control at 10 µM (SK-MEL-5): -79%
growth, % of control at 10 µM (UACC-257): -32.1%
growth, % of control at 10 µM (M14): 1.63%
growth, % of control at 10 µM (SNB-75): 16.7%
growth, % of control at 10 µM (786-0): -36.1%
growth, % of control at 10 µM (PC-3): 11%
growth, % of control at 10 µM (SK-MEL-2): -51.7%
growth, % of control at 10 µM (SNB-19): -12.4%
growth, % of control at 10 µM (SF-539): 5.16%
growth, % of control at 10 µM (NCI/ADR-RES): -14.2%
growth, % of control at 10 µM (A549): -8.94%
growth, % of control at 10 µM (OVCAR-4): 55.7%
growth, % of control at 10 µM (SF-268): -0.08%
growth, % of control at 10 µM (HL-60(TB)): -5.68%
growth, % of control at 10 µM (U-251): -89.9%
growth, % of control at 10 µM (Malme-3M): -28.7%
growth, % of control at 10 µM (SN12C): 25%
growth, % of control at 10 µM (NCI-H23): 21.4%
growth, % of control at 10 µM (MDA-MB-468): 45.8%
growth, % of control at 10 µM [1]: -13.9%
growth, % of control at 10 µM (HOP-92): -42%
growth, % of control at 10 µM (OVCAR-8): 1.24%
GI50 (RXF 393): < 10 nM
growth, % of control at 10 µM (OVCAR-5): 1.43%
growth, % of control at 10 µM (UO-31): 0.73%
growth percent at 10 µM (cells): -20%
growth, % of control at 10 µM (EKVX): 23.7%
growth, % of control at 10 µM (IGROV-1): -13.8%
